Bioassay records deposited in PubChem by several laboratories.
Most compounds without a hit are left out; they make up all but 1.6% or so of the library.
Yeast growth inh = growth inhibitors of yeast BB579 in restrictive medium, primary screen, yeast lifespan-shortening project, S. cerevisiae; OD615, 48 h; inhibition, % at 10 µM; 140,000 tested, 0.51% active;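 active = inhibition above a set limit, 3 SD over the mean compound inhibition, cut at about 44% in these data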
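System: Saccharomyces cerevisiae DeaD strain BB579, replicative lifespan model yeast. Buffer or medium: restrictive glucose-based CSMM-D medium. Doses: one dose, 10 µM compound with 0.25% DMSO. Timing: 4 h preincubation and 48 h exposure at 30 °C. Detection: turbidity as optical density at 615 nm. Benchmarks: amphotericin B 10 µg/mL, positive.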
sdo1 growth = growth rescue of sdo1-depleted yeast, primary screen, S. cerevisiae, bone marrow failure model | AID 817, 2007 | z-score at 10 µM | 140,000 tested, 0.21% active | S. cerevisiae sdo1-depleted JHY4D growth rescue, OD600 30 h; hits give high values; pdr5 snq2 efflux-pump mutant strain;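 active = z-score above 3 at both the 24 hr and the 30 hr optical density reads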;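 also: z-score against mean and SD of all compound wells on the same plate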
RBBP9 inhibitor = human RBBP9 inhibitors, primary screen, biochemical, fluorescence polarization, FP-Rh probe, HTS. Serine hydrolase RBBP9 (Homo sapiens), O75884. recombinant RBBP9. inhibition, % at 7.94 µM. 220,000 tested, 0.2% active. AID 1515, 2009;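 active = inhibition above the campaign mean of all tested compounds plus 3 SD, cut at about 14% in these data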;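 also: plate controls were DMSO wells with RBBP9 for no effect and wells lacking RBBP9 protein for full effect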
Target sequence (O75884 whole entry, looked up): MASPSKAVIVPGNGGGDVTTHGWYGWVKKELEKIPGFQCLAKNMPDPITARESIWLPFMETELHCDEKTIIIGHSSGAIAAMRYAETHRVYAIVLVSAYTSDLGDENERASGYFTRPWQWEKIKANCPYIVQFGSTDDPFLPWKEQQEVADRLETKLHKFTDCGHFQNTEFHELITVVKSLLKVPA
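System: RBBP9 protein | Quantity: 2.5 µM RBBP9 dispensing solution, before mixing | Reagent: FP-Rh probe, 375 nM dispensing solution | Timing: Enzyme-compound preincubation 30 min, then probe labeling 45 min, 25 °C | Measured by: Fluorescence polarization | Read-out: % inhibition | Replication: One well per compound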
Yeast life ext = compounds extending yeast replicative lifespan, primary screen, S. cerevisiae, OD615 | S. cerevisiae growth with nicotinamide; deaD strain in restrictive glucose medium | AID 775, 2007 | inhibition of the nicotinamide effect, % at 10 µM | 130,000 tested, 0.68% active;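 active = inhibition above a set limit, placed 3 SD over the median of all compounds, cut at about 26% in these data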;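 also: 0% = nicotinamide-treated wells and 100% = cells grown without nicotinamide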
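assay system = DeaD-strain S. cerevisiae | measured by = absorbance at 615 nm | probe or stimulus = nicotinamide 1.5 mM | buffer or medium = CSMM-D glucose medium, restrictive | times = 48 h at 30 °C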
NCF1 inh = p47phox/p22phox peptide binding inhibitors, primary screen, biochemical, uHTS, NADPH oxidase regulatory subunit; Neutrophil cytosol factor 1 (Homo sapiens), P14598; fluorescence polarization, 2 h; inhibition, % at 24.7 µM; 220,000 tested, 0.53% active; AID 1274, 2008;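 active = inhibition above about 30%, limit read from the data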;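 also: 0% = p47phox with labelled peptide and 100% = labelled peptide alone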
Target sequence (P14598 whole entry, looked up): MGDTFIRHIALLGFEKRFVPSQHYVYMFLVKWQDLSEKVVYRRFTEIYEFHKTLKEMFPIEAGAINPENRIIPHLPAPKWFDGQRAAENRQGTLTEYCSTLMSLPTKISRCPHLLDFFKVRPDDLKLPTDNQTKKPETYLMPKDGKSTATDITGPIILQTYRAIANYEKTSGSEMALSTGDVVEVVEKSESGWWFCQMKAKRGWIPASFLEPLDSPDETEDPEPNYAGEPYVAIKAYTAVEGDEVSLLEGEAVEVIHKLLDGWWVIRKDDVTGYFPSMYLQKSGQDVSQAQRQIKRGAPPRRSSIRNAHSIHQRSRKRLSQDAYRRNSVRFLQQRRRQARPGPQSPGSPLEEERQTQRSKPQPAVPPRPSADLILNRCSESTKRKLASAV
TbHK1 inh = Trypanosoma brucei hexokinase 1 inhibitors, primary screen, biochemical, G6PDH-coupled NADH absorbance, MLSCN library | inhibition, % at 10 µM | 220,000 tested, 0.11% active | hexokinase 1 [Trypanosoma brucei] | recombinant TbHK1, G6PDH-coupled NADH A340;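 active = inhibition of 50% or more in the single-dose primary screen; inactive = inhibition below 50%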
G6PDH ctr = Leuconostoc G6PDH inhibition, confirmation, counter-screen for TbHK1 inhibitor project, biochemical, DPI cherry-picked compounds, single concentration; shares compounds with TbHK1 inh; purified G6PDH, NADH absorbance, 1 h; inhibition, % at 10 µM; 210 tested, 7% active;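 active = at least 50% inhibition in the glucose-6-phosphate dehydrogenase coupled counterscreen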
TbHK1 rescreen = TbHK1 inhibitor retest, confirmation, biochemical, DPI cherry-picked primary actives; recombinant TbHK1, G6PDH-coupled NADH A340 absorbance; inhibition, % at 10 µM; shares compounds with TbHK1 inh; 210 tested, 10% active;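 active = inhibition of at least 50% in both of the two screening runs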;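 also: 0% and 100% set by the maximum and minimum signal control wells on each plate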
Numbers without * were called inactive; . = not tested or not shown.

SMILES | Yeast growth inh | sdo1 growth | RBBP9 inhibitor | Yeast life ext | NCF1 inh | TbHK1 inh | G6PDH ctr | TbHK1 rescreen
COc1cc(-c2nnn(CC(=O)NC3CCS(=O)(=O)C3)n2)ccc1OCc1ccccc1 (stereo not drawn) | -34 | 0.42 | -6 | -4 | -9 | 66* | -38 | 1
CCC(C)Sc1nc2c(c(=O)[nH]c(=O)n2C)n1C (stereo not drawn) | -12 | -0.34 | -3 | -14 | 0 | 50* | 0 | 8
Cc1ccc2[nH]c(=O)c(CN(Cc3cccs3)Cc3nnnn3Cc3ccccc3)cc2c1 | -38 | -1.1 | -11 | -3 | -10 | 1 | . | .
COC(=O)c1ccccc1NC(=O)CCS(=O)(=O)c1ccc(Br)cc1 | . | . | -2 | . | -14 | 62* | -6 | 67*
NC1=C(c2ccc([N+](=O)[O-])cc2)C(=O)CO1 | -47 | 1.4 | 4 | 7 | -9 | 15 | . | .
CCCCCCn1c(N2CCN(c3cccc(Cl)c3)CC2)nc2c1c(=O)[nH]c(=O)n2C | -41 | -0.3 | -9 | -21 | -11 | 59* | -50 | 14
Cc1nn(C)c(C)c1C(=O)NN | -35 | 0.67 | -7 | -12 | -1 | 54* | -2 | 2
Cc1ccnc(NC(c2cccnc2)c2ccc3cccnc3c2O)c1 (stereo not drawn) | . | . | -7 | . | 2 | -3 | . | .
Cc1ccc(Cn2c(-n3nc(C)cc3C)nc3c2c(=O)[nH]c(=O)n3C)cc1 | -7 | -0.39 | -8 | -11 | 10 | 56* | -11 | 0
COc1ccc(CNC2=CC(=O)CC(C)(C)C2)cc1 | -41 | 0.44 | 3 | -8 | -10 | 57* | -2 | -3
S=c1[nH]nc(Cn2cnc3ccccc32)n1-c1ccccc1Cl | . | . | -3 | . | -3 | -3 | . | .
N/C(=N\O)c1cccc(CS(=O)(=O)c2ccccn2)c1 | . | . | 0 | . | 2 | -3 | . | .
CCOC(=O)COc1cccc2c(=O)n(CC(=O)NCc3ccccc3)ccc12 | . | . | 1 | . | -1 | -5 | . | .
O=c1nc2c(O)cccn2c2c1c(=O)[nH]c1ccccc12 | -29 | 1.4 | -5 | 7 | -7 | 56* | 45 | 70*
O=C1CC(C(=O)NCc2ccccc2)C2(CCCC2)O1 (stereo not drawn) | -29 | 0.46 | -1 | -9 | -14 | 55* | 1 | 2
CCOc1ccc(N2CC(=O)N/C2=N\c2nc(C)cc(C)n2)cc1 | -60 | 1.3 | 2 | -7 | -10 | 69* | -9 | -8
O=C(O)c1ccc2c(c1)C(=O)N(c1nccs1)C2=O | . | . | -2 | . | -2 | -2 | . | .
COc1ccc(-c2nc(C3CCCCC3)no2)cc1OC | -10 | -0.33 | -1 | -9 | -2 | 64* | -12 | -5
CC(C)(C)NC(=O)CN(C(=O)C1CSC(=O)C1)c1ccccc1F (stereo not drawn) | . | . | -2 | . | -3 | -3 | . | .
C/C(=N\NC(=O)CNC(=O)C1COc2ccccc2O1)c1ccc(Cl)cc1 (stereo not drawn) | . | . | -6 | . | -4 | -4 | . | .
Cc1nc(C)c(C(=O)O)s1 | . | . | -7 | . | -10 | -6 | . | .
O=S(=O)(Cc1ccccc1Cl)CC(O)COc1ccccc1Cl (stereo not drawn) | -25 | -1.2 | -6 | -10 | 1 | 53* | 13 | 12
CCOc1ccc(NC(N)=O)cc1 | -14 | 0.22 | -7 | -2 | -7 | 60* | -1 | 4
COc1ccc(S(=O)(=O)NNC(=O)C(=O)NNc2ccccn2)cc1 | . | . | -3 | . | -7 | 53* | -16 | 10
c1cc(-c2nnc(-c3ccncc3)o2)ccn1 | 0 | 0.69 | -5 | -12 | -4 | 74* | -7 | -7
SMILES | Yeast growth inh | sdo1 growth | RBBP9 inhibitor | Yeast life ext | NCF1 inh | TbHK1 inh | G6PDH ctr | TbHK1 rescreen
O=C(NCc1ccncc1)C(=O)Nc1nc2ccccc2s1 | . | . | -6 | . | 1 | -29 | . | .
C1CCN=C(Nc2nn[nH]n2)CC1 | -19 | -0.39 | 0 | -19 | -13 | 55* | -5 | -10
COc1ccc(C2(C)NC(=O)N(Cc3cc(Cl)cc4c3OCOC4)C2=O)cc1OC (stereo not drawn) | -63 | -0.06 | -4 | -8 | -3 | 53* | -8 | -1
CC1CCC(NC(=O)c2ccc(CS(=O)(=O)Cc3ccccc3F)o2)CC1 (stereo not drawn) | -57 | 0.87 | -1 | 3 | -14 | 61* | -4 | 7
O=C(Nc1ccccc1)C1=C(c2ccccc2)S(=O)(=O)CCS1(=O)=O | . | . | -12 | . | 0 | 0 | . | .
Cn1cccc1C(=O)c1cccc([N+](=O)[O-])c1 | . | . | 2 | . | -6 | -7 | . | .
CC(C)c1ccc(C(=O)N(c2ccccn2)C(C)c2ccco2)cc1 (stereo not drawn) | -26 | -0.7 | -8 | 6 | -10 | -3 | . | .
O=C(COC(=O)CCSc1ccccc1)NCc1ccccc1 | . | . | -18 | . | -5 | -1 | . | .
COc1ccc2nc(N3C(=O)/C(=C/c4ccc(Cl)cc4)NC3=S)sc2c1 | -47 | 0.04 | -16 | 3 | -67 | 50* | -108 | -23
Cc1ccccc1Oc1nc(-c2ccccn2)nc2ccccc12 | . | . | 0 | . | 11 | -7 | . | .
CC1(C)C/C(=N\O)C(C(O)c2cccc([N+](=O)[O-])c2)C(C)(C)N1 (stereo not drawn) | . | . | 0 | . | -3 | -6 | . | .
Cc1ccc2c(c1)N(CC(=O)NC1CCCc3ccccc31)C(=O)CO2 (stereo not drawn) | -28 | -0.52 | -5 | -10 | -6 | 66* | 1 | -1
COCCNC(=O)CN(Cc1ccc2c(c1)OCO2)C(=O)CCC(=O)Nc1nccs1 | -7 | -1.5 | -10 | -3 | -13 | 53* | -13 | -1
Cc1nc2nc(-c3ccccc3)cc(=O)n2[nH]1 | -42 | 0.81 | -1 | -4 | -3 | 55* | -3 | 1
COc1ccccc1-c1cn(C(C)(C)C)nc1C | . | . | -1 | . | 5 | 0 | . | .
